Calls of active or inactive are those of the source. The calls are words filed in the database; no cut-off is given here.
What was measured:
[1] = test system: HCT-116; assay: Induction of apoptosis in human HCT116 cells assessed as viable cells at 5 uM after 24 hrs by caspase3/7 reagent based flow cytometry (reference value: 88.4%); assay type: functional; conditions: HCT-116, 24 h, read-out: Activity
[2] = test system: HCT-116; assay: Induction of apoptosis in human HCT116 cells assessed as viable cells at 5 uM after 24 hrs by annexin-V staining based flow cytometry analysis (reference value: 90.38%); assay type: functional; conditions: HCT-116, 24 h, read-out: Activity
[3] = test system: A549; assay: Anticancer activity against human A549 cells assessed as inhibition of cell growth after 24 hrs by MTT assay; assay type: functional, cell-based; conditions: A549, 24 h
Procedure, shortened: (§1)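 MTT assay at 3,000 cells/well. Cells treated with DMSO or seven concentrations from 0.5 to 50 µM for 24, 48 or 72 h. MTT added 3 h before the end point; formazan dissolved in DMSO and read at 570 and 630 nm. IC50 is the concentration giving 50% growth inhibition. Media: PANC-1, BxPC3 and 1205Lu in DMEM; DU145 and A549 in RPMI 1640; HT29, HCT116 and RKO in McCoy's 5A, all with 10% FBS and pen/strep, at 37 °C and 5% CO2.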

[4] = test system: HCT-116; assay: Induction of apoptosis in human HCT116 cells assessed as late apoptotic cells after 24 hrs by annexin-V staining based flow cytometry analysis; assay type: functional, cell-based
[5] = test system: HT-29; assay: Anticancer activity against human HT-29 cells assessed as inhibition of cell growth after 24 hrs by MTT assay; assay type: functional, cell-based; conditions: HT-29, 24 h; procedure, shortened: as §1
[6] = test system: RKO; assay: Anticancer activity against human RKO cells assessed as inhibition of cell growth after 72 hrs by MTT assay; assay type: functional, cell-based; procedure, shortened: as §1
[7] = test system: HCT-116; assay: Induction of apoptosis in human HCT116 cells assessed as necrotic cells at 5 uM after 24 hrs by annexin-V staining based flow cytometry analysis (reference value: 0.72%); assay type: functional
[8] = Anticancer activity against human HCT116 cells assessed as inhibition of cell growth after 24 hrs by MTT assay; assay type: functional, cell-based; conditions: HCT-116, 24 h; procedure, shortened: as §1
[9] = test system: HCT-116; assay: Induction of apoptosis in human HCT116 cells assessed as viable cells at 1 uM after 24 hrs by annexin-V staining based flow cytometry analysis (reference value: 90.38%); assay type: functional; conditions: HCT-116, 24 h, read-out: Activity
[10] = test system: HCT-116; assay: Induction of apoptosis in human HCT116 cells assessed as early apoptotic cells after 24 hrs by annexin-V staining based flow cytometry analysis; assay type: functional, cell-based
[11] = Anticancer activity against human DU145 cells assessed as inhibition of cell growth after 72 hrs by MTT assay; assay type: functional, cell-based; conditions: DU-145, 72 h; procedure, shortened: as §1
[12] = Anticancer activity against human 1205 Lu cells assessed as inhibition of cell growth after 48 hrs by MTT assay; assay type: functional, cell-based; procedure, shortened: as §1
[13] = Anticancer activity against human HCT116 cells assessed as inhibition of cell growth after 48 hrs by MTT assay; assay type: functional, cell-based; conditions: HCT-116, 48 h; procedure, shortened: as §1
[14] = test system: RKO; assay: Potency index, ratio IC50 of 5-FU to IC50 of compound for anticancer activity against human RKO cells; assay type: functional
Procedure, shortened: (§2)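 Colon lines (McCoy's 5A, 10% FBS, penicillin/streptomycin, 37 °C, 5% CO2) seeded at 3,000 cells/well and exposed 24, 48 or 72 h to DMSO or seven concentrations across 0.5–50 µM. MTT added 3 h before end; formazan dissolved in DMSO, absorbance read at 570 and 630 nm. IC50 (50% growth inhibition) from curve fitting; index is the 5-FU IC50 divided by the compound IC50.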

[15] = test system: HCT-116; assay: Decrease in number of viable cells in human HCT116 cells at 2.5 uM after 24 hrs by calcein-AM and ethidium homodimer-1 staining based flow cytometry analysis (reference value: 94.9%); assay type: functional
[16] = test system: HCT-116; assay: Induction of apoptosis in human HCT116 cells assessed as viable cells at 2.5 uM after 24 hrs by caspase3/7 reagent based flow cytometry (reference value: 88.4%); assay type: functional; conditions: HCT-116, 24 h, read-out: Activity
[17] = test system: HCT-116; assay: Induction of apoptosis in human HCT116 cells assessed as early apoptotic cells at 1 uM after 24 hrs by caspase3/7 reagent based flow cytometry (reference value: 5.18%); assay type: functional
[18] = test system: HCT-116; assay: Induction of apoptosis in human HCT116 cells assessed as late apoptotic cells at 5 uM after 24 hrs by caspase3/7 reagent based flow cytometry (reference value: 2.28%); assay type: functional
[19] = test system: HCT-116; assay: Induction of apoptosis in human HCT116 cells assessed as late apoptotic cells at 5 uM after 24 hrs by annexin-V staining based flow cytometry analysis (reference value: 1.06%); assay type: functional
[20] = test system: HCT-116; assay: Induction of apoptosis in human HCT116 cells assessed as necrotic cells at 1 uM after 24 hrs by caspase3/7 reagent based flow cytometry (reference value: 4.14%); assay type: functional
[21] = test system: HCT-116; assay: Induction of apoptosis in human HCT116 cells assessed as viable cells at 2.5 uM after 24 hrs by annexin-V staining based flow cytometry analysis (reference value: 90.38%); assay type: functional; conditions: HCT-116, 24 h, read-out: Activity
[22] = test system: HT-29; assay: Anticancer activity against human HT-29 cells assessed as inhibition of cell growth after 72 hrs by MTT assay; assay type: functional, cell-based; conditions: HT-29, 72 h; procedure, shortened: as §1
[23] = Anticancer activity against human PANC1 cells assessed as inhibition of cell growth after 72 hrs by MTT assay; assay type: functional, cell-based; conditions: PANC-1, 72 h; procedure, shortened: as §1
[24] = test system: HCT-116; assay: Induction of apoptosis in human HCT116 cells assessed as early apoptotic cells at 1 uM after 24 hrs by annexin-V staining based flow cytometry analysis (reference value: 7.84%); assay type: functional
[25] = test system: HCT-116; assay: Induction of apoptosis in human HCT116 cells assessed as necrotic cells at 5 uM after 24 hrs by caspase3/7 reagent based flow cytometry (reference value: 4.14%); assay type: functional
[26] = Anticancer activity against human 1205 Lu cells assessed as inhibition of cell growth after 72 hrs by MTT assay; assay type: functional, cell-based; procedure, shortened: as §1
[27] = test system: HCT-116; assay: Induction of apoptosis in human HCT116 cells assessed as late apoptotic cells at 1 uM after 24 hrs by annexin-V staining based flow cytometry analysis (reference value: 1.06%); assay type: functional
[28] = test system: HCT-116; assay: Potency index, ratio IC50 of 5-FU to IC50 of compound for anticancer activity against human HCT116 cells; assay type: functional; procedure, shortened: as §2
[29] = test system: A549; assay: Anticancer activity against human A549 cells assessed as inhibition of cell growth after 72 hrs by MTT assay; assay type: functional, cell-based; conditions: A549, 72 h; procedure, shortened: as §1
[30] = Anticancer activity against human BxPC3 cells assessed as inhibition of cell growth after 48 hrs by MTT assay; assay type: functional, cell-based; conditions: BXPC-3, 48 h; procedure, shortened: as §1
[31] = test system: HCT-116; assay: Decrease in whole PARP level in human HCT116 cells at 0.5 to 5 uM after 24 hrs by western blot analysis; assay type: functional, cell-based
Procedure, shortened: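 HCT116 cells (6 × 10^5/well) treated for 24 h. Whole-cell lysates made in RIPA buffer with phosphatase and protease inhibitors and PMSF, cleared at 15,000 g, resolved by SDS-PAGE and transferred to PVDF. Blots probed overnight in the cold with primary antibodies, then peroxidase-linked secondaries, and detected by ECL; β-actin antibody used.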

[32] = test system: HCT-116; assay: Induction of apoptosis in human HCT116 cells assessed as early apoptotic cells at 5 uM after 24 hrs by annexin-V staining based flow cytometry analysis (reference value: 7.84%); assay type: functional

Br.Br.N=C(N)[Se]Cc1nc2ccccc2nc1C[Se]C(=N)N
viability at 5 µM [1]: 16.1%
viability at 5 µM [2]: 24.6%
IC50 [3]: 3 µM
Activity [4]: Dose-dependent effect
IC50 [5]: 5 µM
IC50 [6]: 2.5 µM
Activity [7]: 0.68%
IC50 [8]: 2.9 µM
viability at 1 µM [9]: 78.1%
Activity [10]: Dose-dependent effect
IC50 [11]: 1 µM
IC50 [12]: 2.8 µM
IC50 [13]: 0.7 µM
Ratio IC50 [14]: >50
Activity [15]: 92.2%
viability at 2.5 µM [16]: 85%
Activity [17]: 7.18%
Activity [18]: 50.26%
Activity [19]: 35.68%
Activity [20]: 3.18%
viability at 2.5 µM [21]: 66.2%
IC50 [22]: 2.2 µM
IC50 [23]: 2 µM
Activity [24]: 19.44%
Activity [25]: 5.96%
IC50 [26]: 2.2 µM
Activity [27]: 2.28%
Ratio IC50 [28]: >50
IC50 [29]: 1 µM
IC50 [30]: 2.9 µM
Activity [31]: Active
Activity [32]: 39.02%
